# High-throughput results as filed in PubChem.
# Kir21 inh – Kir2.1 (mouse) channel inhibition | HEK293-Kir2.1, FluxOR thallium flux fluorescence; hits give low values | 0.85% of 310,000 active | B-score at 10 µM | P35561;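 active means fluorescence ratio B-score at or below minus 3 SD of library scores, with starting-brightness B-score within 2 SD, cut at about -4.2 in these data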;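 further: channel flux triggered by added potassium and thallium sulfate stimulus; B-score of peak minus minimum fluorescence over baseline after thallium stimulus; more negative B-score means stronger Kir2.1 block with less thallium influx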
# KCNQ1 block – blocks the human KCNQ1 potassium channel | 1.3% of 310,000 active | CHO-K1 KCNQ1, FluxOR thallium flux fluorescence; hits give high values | B-score at 10 µM | P51787;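 active means compounds whose thallium flux B-score, printed positive for inhibition, exceeds three library SD while starting fluorescence stays within three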;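 further: channel opened by potassium depolarization with thallium stimulus after 20 min compound exposure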
# Target sequence (P51787 whole entry, looked up): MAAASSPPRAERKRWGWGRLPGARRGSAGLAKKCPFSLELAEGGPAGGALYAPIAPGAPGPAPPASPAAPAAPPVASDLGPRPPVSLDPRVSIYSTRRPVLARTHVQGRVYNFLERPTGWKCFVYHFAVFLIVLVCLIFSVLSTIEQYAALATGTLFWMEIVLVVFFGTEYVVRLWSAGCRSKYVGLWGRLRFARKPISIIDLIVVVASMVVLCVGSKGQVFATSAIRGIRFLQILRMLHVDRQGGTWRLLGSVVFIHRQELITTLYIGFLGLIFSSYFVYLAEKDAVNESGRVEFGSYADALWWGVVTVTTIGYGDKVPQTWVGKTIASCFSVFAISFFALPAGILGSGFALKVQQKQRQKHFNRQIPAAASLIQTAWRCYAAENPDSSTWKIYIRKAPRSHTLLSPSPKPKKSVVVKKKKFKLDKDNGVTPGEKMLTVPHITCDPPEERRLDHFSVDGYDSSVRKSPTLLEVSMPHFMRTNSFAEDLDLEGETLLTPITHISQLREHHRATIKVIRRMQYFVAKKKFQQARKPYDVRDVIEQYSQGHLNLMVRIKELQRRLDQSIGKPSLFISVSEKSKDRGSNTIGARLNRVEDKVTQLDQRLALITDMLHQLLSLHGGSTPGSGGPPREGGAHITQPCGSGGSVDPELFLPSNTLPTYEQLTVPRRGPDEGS
# hERG protect – shields human hERG channel from block by proarrhythmic agents. activation (rescue from dofetilide block), less the hit threshold, % at 10 µM. 0.51% of 310,000 active. CHO-hERG, FluxOR thallium flux, dofetilide IC70 present. AID 1511. Q12809;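 active means activation above the mean of controls blocked by dofetilide plus 5 SD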;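 further: thallium influx through hERG after potassium depolarization seen as dye fluorescence rise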
# KCNQ1 act – human KCNQ1 channel potentiation or activation; P51787; CHO-K1 KCNQ1, thallium flux FluxOR fluorescence; hits give high values; B-score at 10 µM; 0.35% of 310,000 active; AID 2648;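 active means fluorescence ratio B-score, a plate-corrected score, at least three library SD, with initial intensity B-score within 5 SD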
#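 assay system = KCNQ1-transfected CHO-K1 cells | medium = assay buffer with matched DMSO | probe or stimulus = depolarizing K+/Tl+ stimulus, K2SO4 and Tl2SO4 each 12.5 mM in 5x stock | dosing = single dose | incubation = dye 90 min, compound 20 min, room temperature | detection = kinetic FluxOR fluorescence, 10 s baseline plus 110 s post-stimulus | evaluation = ratio B score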
# KCNK3 inh – human KCNK3 channel inhibition, primary screen | O14649 | 0.84% of 340,000 active | CHO-KCNK3 thallium flux, FluxOR fluorescence; hits give low values | AID 602410 | B-score at 10 µM;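 active means B-score under library mean minus 4 SD, starting fluorescence ratio at most library mean plus 5 SD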;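 further: more negative B-score means stronger inhibition of thallium flux through KCNK3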
# KCNK9 block – human KCNK9 channel inhibition. Q9NPC2. HEK293 KCNK9, FluxOR thallium flux fluorescence; hits give low values. B-score at 10 µM. 1.2% of 310,000 active. AID 488922;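 active means ratio B-score over 3 SD below the library mean, with starting fluorescence within 5 SD of its mean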;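 further: negative B-score means less thallium flux so channel inhibition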
# KCNK9 inh conf – confirmation of human KCNK9 potassium channel inhibitors; shares compounds with KCNK9 block; HEK293 KCNK9 cells, FluxOR thallium flux fluorescence; inhibition, % at 10 µM; 43% of 4,900 active; AID 492992;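 active means thallium signal inhibited by more than 5 SD of the compound-free buffer control wells, on both duplicate plates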;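 further: 0% = assay buffer control wells without compound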
# Kir21 sel – tests whether KCNK9 modulators also affect mouse Kir2.1; shares compounds with KCNK9 block; Kir2.1 cells, FluxOR thallium flux fluorescence; inhibition, % at 10 µM; 4% of 4,900 active; AID 492993;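 active means thallium signal drop more than 5 SD beyond the mean of the no-compound control wells, seen in both duplicate plates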;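 further: signal is fluorescence rise after thallium addition divided by baseline fluorescence; plate controls were assay buffer only for no effect and full block by chlorpromazine control for full effect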
# KCNK9 uninduced – second check of KCNK9 modulator effects in non-induced HEK293 cells. FluxOR thallium flux. 40% of 4,900 active. inhibition, % at 10 µM. shares compounds with KCNK9 block;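 active means thallium signal drop beyond 5 SD of the untreated control mean, on both duplicate plates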;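 further: plate controls were buffer only IC0 wells for no effect and SID17386958 at its maximal inhibitory level for full effect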
# The depositor's hits bear a star; i = inactive; x = no result given. The list is not random: actives were taken first. Their share in the collection is about 3.8%.
SMILES,Kir21 inh,KCNQ1 block,hERG protect,KCNQ1 act,KCNK3 inh,KCNK9 block,KCNK9 inh conf,Kir21 sel,KCNK9 uninduced
CCCN(CCC)C(=O)CC(c1ccccc1)c1cc(Br)ccc1O (centres undefined),1.1,i,-12,i,i,-13*,36%*,i,40%*
CCOC(=O)[C@@H]1[C@H]2COc3ccc(Br)cc3[C@@H]2N2C(=O)N(c3cccc(Cl)c3)C(=O)[C@@]12C,x,x,x,x,i,x,x,x,x
CCOC(=O)c1c(C)[nH]c(C)c1C(=O)CSc1nc2ccccc2c(=O)n1-c1ccccc1C,0.63,i,-12,i,i,-9.6*,32%*,i,34%*
O=C(CN1C(=O)S/C(=C\c2ccc(Cl)cc2)C1=O)NCCCn1ccnc1,-2.3,i,-11,i,i,i,x,x,x
CCn1c(COc2ccccc2OC)nc2ccccc21,0.56,i,-14,i,i,i,x,x,x
Cc1nonc1OCC(C)(COc1nonc1C)NC(=O)c1ccc(Cl)cc1,0.01,i,-10,i,i,-9.1*,46%*,i,36%*
CCC1=NN(C(=O)c2cccc(Br)c2)C(O)(c2ccc(Br)cc2)C1 (centres undefined),0,8*,-14,i,i,-10*,42%*,i,26%*
O=C(CN1CCN(c2ccccc2)CC1)Nc1c(C(=O)C2CC2)oc2ccccc12,0.41,i,-5,i,i,-11*,32%*,i,i
CC1(COS(N)(=O)=O)CCCCC1,0.83,i,-1,i,i,i,x,x,x
O=C(OCc1cc(=O)n2cc(Br)ccc2n1)c1ccc(Cl)c(S(=O)(=O)NCc2ccccc2)c1,1.7,i,-9,i,i,-11*,i,i,i
O=C(CCN(CCO)Cc1ccccc1)Nc1ccc(Br)cc1,-3,i,-8,i,i,i,x,x,x
O=C(NN1CCOCC1)c1ccccc1Br,-1.2,i,-5,i,i,i,x,x,x
CCCCn1c(SCC(=O)c2ccc(O)c(O)c2)nc2ccsc2c1=O,-3,i,-20,i,i,-16*,40%*,i,i
CC1(CCC(=O)N2CCCC(Nc3ccc(F)cc3)C2)CC1 (centres undefined),-6.1*,i,-11,i,i,i,i,i,i
O=C(N/N=C/c1cccc(Oc2ccccc2)c1)c1cc[n+]([O-])cc1,2.4,i,-12,i,i,i,x,x,x
Cc1ccc(C(=O)Nc2ncccc2C)cc1S(=O)(=O)N1CCCCC1,-2.4,i,-8,i,i,i,x,x,x
Cc1ccccc1CN1C(=O)/C(=C\c2ccc(C(=O)NCCN3CCOCC3)cc2)Sc2ccccc21,-0.01,i,-13,i,i,i,x,x,x
COc1ccccc1C/C(N)=N/OC(=O)COc1ccccc1C,0.39,i,-9,i,i,i,i,i,i
COc1ccc(C)cc1N1C(=N)/C(=C2/Nc3ccccc3S2)C(c2ccccc2)C1=O (centres undefined),x,x,x,x,i,x,x,x,x
CC(C)C(NC(=O)c1ccccc1F)C(=O)NCCCn1ccnc1 (centres undefined),x,x,x,x,i,x,x,x,x
Cc1ccc2oc(-c3cccc(NC(=S)NC(=O)/C=C/c4ccco4)c3)nc2c1,-0.11,i,-11,i,i,i,i,i,i
O=C(O)COc1ccccc1/C=N/NC(=O)c1cc2ccccc2cc1O,-1.1,i,-10,i,i,i,x,x,x
CCC(C(=O)N1CCN(c2cccc(Cl)c2)CC1)c1ccccc1 (centres undefined),0.15,i,-8,i,-11*,-11*,50%*,i,32%*
Cc1ccc(S(=O)(=O)N2c3ccccc3OCC2C(C)(C)C)cc1 (centres undefined),0.65,i,-8,i,i,i,x,x,x
Cc1ccc(S(=O)(=O)N[C@H](C(=O)N2CCC(C(=O)N[C@@H](CCC(N)=O)C(=O)O)CC2)C(C)C)cc1,-1,i,-6,i,i,i,x,x,x
SMILES,Kir21 inh,KCNQ1 block,hERG protect,KCNQ1 act,KCNK3 inh,KCNK9 block,KCNK9 inh conf,Kir21 sel,KCNK9 uninduced
OC(COC(c1ccc(Cl)cc1)c1ccc(Cl)cc1)CN1CCN(c2ccccn2)CC1 (centres undefined),1.5,i,-34,i,i,i,i,i,i
COC(=O)c1ccc(C(c2c(C)n(C)n(-c3ccccc3)c2=O)c2c(C)n(C)n(-c3ccccc3)c2=O)cc1,1.1,i,-5,i,i,i,x,x,x
Cc1ccsc1C(=O)Nc1n[nH]c(C(F)(F)F)n1,0.04,i,-11,i,i,i,x,x,x
COc1ccccc1/C=C/C1(C(=O)NC2CCCC2)CC(=O)N1c1ccc(C)cc1 (centres undefined),0.1,i,-21,i,i,-9.8*,i,i,40%*
Cc1ccc(NC(=O)CN2C(=O)S/C(=C\c3cc(C)n(-c4ccc(C(=O)O)cc4)c3C)C2=O)cc1,0.75,i,-12,i,i,i,i,i,i
CC(C)(C)N1C(=O)[C@H]2[C@@H](c3ccc(Br)cc3)N3C(=O)N(c4cccc(Cl)c4)C(=O)[C@@]3(Cc3ccccc3)[C@H]2C1=O,-0.55,i,-5,i,i,-8.4*,i,i,26%*
Cc1cc(N=Cc2c(O)n(-c3cccc(Cl)c3)c(=O)c3ccccc23)no1,0,i,-2,i,i,i,x,x,x
O=C(NCc1ccco1)C12CC3CC(CC(C3)C1)C2,-0.02,i,0,i,i,i,x,x,x
CN(C)CCn1c(=O)n(-c2cccc(Cl)c2)c(=O)c2c3c(sc21)CCCCC3,-1.5,i,-12,i,i,i,i,i,i
Cc1cccc(NC(=O)CN2CCc3cc4c(cc3C2)OCCCO4)c1,0.45,i,-8,i,i,i,i,i,i
Cc1nn(Cc2ccc([N+](=O)[O-])cc2)c(=O)n1N(C)c1ncc(C(F)(F)F)cc1Cl,-0.69,i,-5,i,i,i,x,x,x
CCOC(=O)c1ccccc1N/C=C/C(=O)c1cccs1,0,i,-4,i,i,-9.8*,50%*,i,39%*
COc1ccc(NC(=O)c2cc3sccc3n2Cc2ccc(F)cc2)cc1OC,-1.9,i,-9,i,i,-12*,57%*,i,30%*
CCc1ccc(N2CC(C(=O)Nc3ccc(S(=O)(=O)NCC4CCCO4)cc3)CC2=O)cc1 (centres undefined),1.7,i,-5,i,i,i,x,x,x
COc1ccc(CCNc2oc(Cc3cccc4ccccc34)nc2C#N)cc1OC,-2.5,i,-2,i,i,-8.2*,40%*,37%*,27%*
